{"source": "ChEMBL document CHEMBL3232832", "about": "“Derivatives of dibenzothiophene for positron emission tomography imaging of α7-nicotinic acetylcholine receptors” (J Med Chem, 2013)", "assay_type_in_all_cases": "ADME, organism-based", "key": {"[1]": {"test_system": "Cortex", "assay": "Drug uptake in CD-1 mouse cortex at 70 uCi, iv after 90 mins in presence of cytisine", "conditions": "in vivo, 1.5 h; call rule not given here", "procedure,_shortened": "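Male CD-1 mice, n=3. […] [18F] radiotracer (70 µCi, SA ~14000 mCi/µmol) given i.v. 5 min later. Regions harvested at 90 min, gamma counted, expressed as %ID/g.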"}, "[2]": {"test_system": "Hippocampus", "assay": "Drug uptake in CD-1 mouse hippocampus at 0.07 mCi, iv after 90 mins co-administered with SSR180711", "conditions": "in vivo, 1.5 h", "procedure,_shortened": "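Male CD-1 mice (25–30 g), three per dose. Blocker in saline:ethanol 9:1 pH 5.5, given i.v. with [18F] radiotracer (70 µCi, SA 7900 mCi/µmol). Blocker doses 0, 0.02, 0.2, 1 and 3 mg/kg. Regions dissected 90 min later and gamma counted. Expressed as %ID/g, mean ± SD.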"}, "[3]": {"test_system": "Cortex", "assay": "Drug uptake in CD-1 mouse cortex at 70 uCi, iv administered 10 mins post ondansetron challenge measured after 90 mins", "conditions": "in vivo, 1.5 h", "procedure,_shortened": "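Male CD-1 mice, n=3. Drug at 2 mg/kg s.c. in saline:DMSO 5:1, with vehicle controls. [18F] radiotracer (70 µCi, SA ~14000 mCi/µmol) given i.v. 10 min later. Regions harvested 90 min after tracer, gamma counted, expressed as %ID/g. Compared by single-factor ANOVA.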"}, "[4]": {"test_system": "Striatum", "assay": "Drug uptake in CD-1 mouse striatum at 70 uCi, iv followed by compound washout by gamma-counting analysis", "conditions": "in vivo", "procedure,_shortened": "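Male CD-1 mice (25–30 g) given [18F]radioligand i.v. into a lateral tail vein (70 µCi, 8000–12000 mCi/µmol, in 0.2 mL saline). Killed by cervical dislocation at various times, three per time point. Brains dissected on ice; regions weighed and gamma-counted with injectate standards. Result as %ID/g.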"}}, "data": [{"molecule": "O=S1(=O)c2cc(N3CCN4CCC3CC4)ccc2-c2cccc([18F])c21", "values": [{"measurement": "Drug uptake", "setting": "[1]", "value": "Not Active"}, {"measurement": "Drug uptake", "setting": "[2]", "value": "Not Active"}, {"measurement": "Drug uptake", "setting": "[3]", "value": "Active"}, {"measurement": "Drug uptake", "setting": "[4]", "value": "Active"}]}]}
